Reference: PMC2791397 (Biochimica et biophysica acta, 2009)

Columns and labels:
Hmt1p = Hmt1p (Saccharomyces cerevisiae, UniProt P38074); test: Kinetic studies of Hmt1p-mediated H4 peptide methylation; type: biochemical, budding yeast Saccharomyces cerevisiae; conditions: peptide 0.01 to 10 μM, 3.3 μM 3H-SAM, app. 25 ng GST-Hmt1p, pH 8.0, 30°C, 3 min; Hanes/Wolffe plot; average, n ranging from 2 to 8
[1] = tested on: Imidazoleglycerol-phosphate dehydratase (His3p); conditions: cited from earlier work
yeast cells = test: Cellular growth in the presence of varying concentrations of 3-AT; type: cell-based, budding yeast Saccharomyces cerevisiae; conditions: 30°C, three to five days
In short: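 BY4742-background strains (MATα his3Δ1 leu2Δ0 lys2Δ0 ura3Δ0; isogenic MATa dot1Δ or hmt1Δ) made HIS+ by transformation with a 1.75 kb HIS3 fragment. GCN5 deleted with a gcn5::hisG-URA3-hisG fragment. Log-phase cells from rich medium were serially diluted, spotted onto SC –His plates containing varying 3-AT concentrations, and scored for growth.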

Hmt1p, sequence (P38074 whole entry): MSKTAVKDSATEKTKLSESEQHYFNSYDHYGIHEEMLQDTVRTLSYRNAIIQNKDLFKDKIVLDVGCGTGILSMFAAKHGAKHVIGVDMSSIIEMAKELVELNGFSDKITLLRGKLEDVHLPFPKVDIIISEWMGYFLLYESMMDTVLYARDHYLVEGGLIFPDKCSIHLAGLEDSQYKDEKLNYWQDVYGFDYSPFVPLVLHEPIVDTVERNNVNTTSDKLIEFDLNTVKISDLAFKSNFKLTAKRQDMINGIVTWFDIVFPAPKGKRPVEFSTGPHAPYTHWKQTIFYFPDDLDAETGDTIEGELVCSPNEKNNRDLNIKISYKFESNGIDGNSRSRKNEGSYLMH

| Compound | Km (Hmt1p) [µM] | inhibition of Imidazoleglycerol-phosphate dehydratase [1] | sensitivity to 3-AT, dot1 deletion (yeast cells; dot1! cells, SC -His plates) | sensitivity to 3-AT, gcn5 deletion (yeast cells; gcn5! cells, SC -His plates) | resistance to 3-AT, gcn5 hmt1 double knockout (yeast cells; gcn5! hmt1! cells vs gcn5! strain, SC -His plates) | sensitivity to 3-AT, hmt1 deletion (yeast cells; hmt1! cells, 20- and 40-mM 3-AT plates, SC -His) |
| --- | --- | --- | --- | --- | --- | --- |
| Ac.K8: synthetic histone H4 peptide (residues 1–18) with acetyllysine at position 8 | 0.059 ± 0.02 | – | – | – | – | – |
| Nc1nc[nH]n1 [3-AT, 3-amino-1,2,4-triazole] | – | competitive inhibitor | did not have an obvious effect | hypersensitive | significantly higher resistance to 3-AT | sustain higher concentrations of 3-AT |
